These results are taken from ChEMBL document CHEMBL4368875, “Towards identifying potent new hits for glioblastoma” (Medchemcomm, 2018).

One data set deals with U-251. The data set is described as follows: Antiproliferative activity against human U251MG cells after 72 hrs by sulforhodamine B assay. To be noted: U-251, 72 h. It is filed as functional, cell-based. The method, boiled down: (§1)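 Established GBM lines grown under conditions similar to the short-term cultures (Hams F10, 10% foetal calf serum, 37 °C, no CO₂). Seeded at 3000 cells per well and grown 48 h to exponential phase. Exposed 72 h to serial dilutions from DMSO stocks. Fixed in 10% TCA, stained with 0.4% SRB in 1% acetic acid, dye dissolved in 10mM Tris, absorbance 560nm. EC50 by non-linear variable-slope fit.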
For orientation: In SRB staining, fixed cells bind dye roughly in proportion to their protein.

Data set [1] is described as follows: Antiproliferative activity against human IN1528 cells after 72 hrs by sulforhodamine B assay. It is filed as functional, cell-based. To be noted: IN1528, 72 h. In short, it runs like this:
(§2)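 Short-term cultures derived from about 10mg of adult GBM biopsy tissue, used at passages 10 to 14. Grown in Hams F10 with 10% foetal calf serum at 37 °C without CO₂. Seeded at 3000 cells per well, then grown 48 h to exponential phase. Treated 72 h with serial dilutions from DMSO stocks. SRB read-out at 560nm. EC50 from a variable-slope sigmoidal dose-response fit.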

A short description of data set [2]: Antiproliferative activity against human IN1760 cells after 72 hrs by sulforhodamine B assay. Particulars: IN1760, 72 h. It is filed as functional, cell-based. In short, it runs like this: as §2
A further data set deals with U-87 MG. The data set is described as follows: Antiproliferative activity against human U87MG cells after 72 hrs by sulforhodamine B assay. It is filed as functional, cell-based, U-87MG ATCC. The method, boiled down: as §1
Data set [3] is described as follows: Solubility of the compound in DMSO at >1250 uM. It is filed as physicochemical.
Data set [4] is described as follows: Antiproliferative activity against human IN1472 cells after 72 hrs by sulforhodamine B assay. It is filed as functional, cell-based. Particulars: IN1472, 72 h. In short, it runs like this: as §2

What is called EC50 is the concentration needed to bring the measured effect to its halfway point. Higher therefore signals lower potency in that assay. `Cc1c(O)ccc(O)c1C` returned an EC50 in the data set with U-251 of 17 µM.

On to `O=C1c2ccccc2C(=O)N1c1ccccc1O`, for which the figures for the EC50 (with U-251; in data set [1]; in data set [2]) were 916 µM, 744 µM and 1080 µM, respectively.

Turning to `Cc1ccc(O)c(-c2cc3ccccc3[nH]2)c1`, the results for the EC50 (in the data set on U-251; in data set [1]; in data set [2]) were 21 µM, 29 µM and 32 µM, respectively.

For the molecule `Oc1ccccc1-c1nc2ccccc2o1`, the EC50 is 52 µM in the data set with U-87 MG, 2260 µM in the data set on U-251 and above 2500 µM in data set [2].

Turning to `Oc1ccccc1-c1nc2ccccc2s1`, the solubility entry in data set [3] was “Insoluble”. The EC50 (with U-87 MG; in the data set on U-251; in data set [1]; in data set [2]; in data set [4]) was above 1250 µM in each case.

Consider `Oc1ccccc1-c1nc2ccccc2[nH]1`, for which the values for the EC50 (in the data set on U-251; in data set [1]; in data set [2]) were 23 µM, 25 µM and 36 µM, respectively.

`Oc1ccccc1-c1c[nH]c2ccccc12`: the EC50 in the data set on U-251 was 95 µM; in data set [1] it was 120 µM; in data set [2], 231 µM.

Turning to `Oc1ccccc1OCc1ccccc1`, the EC50 in the data set with U-251 stood at 304 µM; in data set [1], 193 µM; in data set [2] it was 371 µM.

As for `Oc1ccccc1-c1ccc2ccccc2c1`, the EC50 in the data set on U-87 MG is 48 µM; in the data set on U-251, 92 µM; in data set [1] it was 104 µM; in data set [2], above 1000 µM.

With `CCCCCCC(=O)Oc1ccccc1-c1cc2ccccc2[nH]1`, the EC50 came to 38 µM in the data set on U-251 and 29 µM in data set [1].

Turning to `CC(=O)Oc1ccccc1-c1cc2ccccc2[nH]1`, the figures for the EC50 (in the data set with U-251; in data set [1]) were 31 µM and 80 µM, respectively.

Take `Nc1ccccc1-c1cc2ccccc2[nH]1`: the EC50 with U-87 MG was 257 µM; with U-251 it was 328 µM; in data set [1] it was 153 µM; in data set [4], 155 µM.

On to `O=C(Oc1ccccc1-c1cc2ccccc2[nH]1)c1ccccc1`, for which the figures for the EC50 (in the data set on U-251; in data set [1]) were 39 µM and 38 µM, respectively.

`Oc1ccc(-c2ccccc2)cc1`: the EC50 in the data set with U-251 amounted to 102 µM; in data set [1] it was 85 µM; in data set [2] it was 81 µM.

Turning to `Oc1ccccc1-c1cc2ccccc2[nH]1` [2-(2'-HYDROXYPHENYL)-1H-INDOLE], the 50% effective concentration (EC50) in the data set on U-87 MG is 126 µM; in the data set on U-251, 130 µM; in data set [1] it was 99 µM; in data set [2], 185 µM; in data set [4] it was above 625 µM.

In the data set on U-87 MG, `COc1ccccc1-c1cc2ccccc2[nH]1` [2-(2'-METHOXYPHENYL)-1H-INDOLE] returned an EC50 above 625 µM.

Take `c1ccc(-c2cc3ccccc3[nH]2)cc1` [2-PHENYL-1H-INDOLE]: the EC50 (with U-87 MG; with U-251; in data set [1]; in data set [2]; in data set [4]) was above 625 µM throughout.

On to `Oc1ccccc1-c1ccccc1` [2-PHENYLPHENOL], for which the EC50 amounted to 372 µM in the data set on U-251, 361 µM in data set [1] and 236 µM in data set [2].

With `CC(=O)Oc1ccccc1C(=O)O` [ASPIRIN], the EC50 in the data set on U-87 MG is 723 µM; in the data set on U-251 it was 1340 µM; in data set [1], 787 µM; in data set [2], above 4000 µM; in data set [4], 1410 µM.

For the molecule `COc1ccccc1O` [GUAIACOL], the EC50 in the data set on U-87 MG was 492 µM; with U-251 it was 1140 µM; in data set [1], 813 µM; in data set [2], above 4000 µM; in data set [4], 2020 µM.

Molecule `Oc1ccc(O)cc1` [HYDROQUINONE] returned an EC50 in the data set with U-251 of 57 µM.

As for `c1ccc2[nH]ccc2c1` [INDOLE], the EC50 (in the data set with U-87 MG; in the data set with U-251; in data set [1]; in data set [2]; in data set [4]) was above 625 µM throughout.

As for `O=[N+]([O-])c1ccccc1O` [NITROPHENOLATE], the EC50 was 888 µM with U-87 MG, 1250 µM in the data set on U-251, 890 µM in data set [1] and above 4000 µM in data set [2].

As to `Cc1ccccc1O` [ORTHOCRESOL], the concentration giving a half-maximal response (EC50) with U-87 MG is 664 µM; in the data set with U-251, 1560 µM; in data set [1], 744 µM; in data set [2], above 4000 µM; in data set [4] it was 1440 µM.

For `Oc1ccccc1` [PHENOL], the EC50 was 834 µM in the data set on U-87 MG; 1230 µM in the data set on U-251; 747 µM in data set [1]; above 4000 µM in data set [2]; 1730 µM in data set [4].

As to `NC(=O)c1ccccc1O` [SALICYLAMIDE], the EC50 with U-87 MG was 760 µM; in the data set with U-251, 1200 µM; in data set [1], 793 µM; in data set [2] it was above 4000 µM; in data set [4] it was 1390 µM.
